Each structure is given as a SMILES string. Square brackets hold non-standard residues; d marks the D form. Peptide text beside a SMILES is read from it. Sar = CNCC(=O)O A value given as a limit tells only on which side of the number the result lay.

In general, pA2 refers to the negative logarithm of the molar antagonist concentration that doubles the agonist concentration needed for the same response.

Assay [1] addresses Angiotensin II receptor (Rattus norvegicus) (UniProt P29089+P25095+P35351). Kind of assay: Intrinsic myotropic activity at angiotensin 2 receptor in Sprague-Dawley rat uterus relative to [Ile5]angiotensin 2. A digest of the protocol:
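Isolated uterus from diethylstilbestrol-primed female Sprague-Dawley rats (150-250 g), challenged every 12 min. Activity expressed relative to [Ile5]angiotensin II (MRC Research Standard A, 70/302). Mean ± SEM, with the number of experiments given.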

Assay [2] deals with Rattus norvegicus. The assay is described as follows: Pressor activity in anesthetized vagotomized-ganglionic blocked rat model administered as bolus injection relative to [Ile5]angiotensin 2. Format: functional. The gist of the method: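 Anesthetized, vagotomized rats. Ganglion block with mecamylamine hydrochloride, 0.3 mg/100 g subcutaneous in 10% polyvinylpyrrolidone. Analogues given as bolus injections in a 2+2 assay against angiotensin II standard (MRC Research Standard A, 70/302). Mean ± SEM, with the number of experiments given.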

In assay [3] the target is T1, Angiotensin II receptor (Rattus norvegicus, UniProt P29089+P25095+P35351).
T1 sequence (P29089 whole entry): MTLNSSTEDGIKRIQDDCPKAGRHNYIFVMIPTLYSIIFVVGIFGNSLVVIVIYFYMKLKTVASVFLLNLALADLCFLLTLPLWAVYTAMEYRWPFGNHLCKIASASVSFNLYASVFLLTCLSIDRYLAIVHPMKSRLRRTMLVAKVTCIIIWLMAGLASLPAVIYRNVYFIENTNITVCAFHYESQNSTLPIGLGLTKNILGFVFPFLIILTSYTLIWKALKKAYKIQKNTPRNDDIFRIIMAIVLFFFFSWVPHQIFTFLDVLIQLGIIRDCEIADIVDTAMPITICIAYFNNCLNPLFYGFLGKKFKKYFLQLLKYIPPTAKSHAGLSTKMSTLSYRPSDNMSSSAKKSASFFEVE
T1 sequence (P25095 whole entry): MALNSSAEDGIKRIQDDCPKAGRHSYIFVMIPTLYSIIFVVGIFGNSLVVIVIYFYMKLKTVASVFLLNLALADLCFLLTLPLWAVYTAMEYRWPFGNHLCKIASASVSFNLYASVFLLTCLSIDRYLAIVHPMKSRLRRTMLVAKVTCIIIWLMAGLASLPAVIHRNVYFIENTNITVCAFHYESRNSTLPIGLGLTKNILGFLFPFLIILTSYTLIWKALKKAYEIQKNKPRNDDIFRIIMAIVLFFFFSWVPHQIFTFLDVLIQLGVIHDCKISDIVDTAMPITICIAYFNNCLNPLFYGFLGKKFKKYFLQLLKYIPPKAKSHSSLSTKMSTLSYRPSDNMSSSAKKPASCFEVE
T1 sequence (P35351 whole entry): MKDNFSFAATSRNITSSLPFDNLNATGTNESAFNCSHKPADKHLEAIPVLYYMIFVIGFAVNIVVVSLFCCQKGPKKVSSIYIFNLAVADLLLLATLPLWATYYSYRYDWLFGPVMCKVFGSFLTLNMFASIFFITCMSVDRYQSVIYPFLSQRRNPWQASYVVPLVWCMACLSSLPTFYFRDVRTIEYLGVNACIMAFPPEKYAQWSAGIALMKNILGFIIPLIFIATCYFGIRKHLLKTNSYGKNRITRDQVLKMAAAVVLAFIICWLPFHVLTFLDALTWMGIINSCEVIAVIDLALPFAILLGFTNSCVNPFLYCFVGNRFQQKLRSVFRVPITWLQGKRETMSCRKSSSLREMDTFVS
The assay is described as follows: Antagonist activity at angiotensin 2 receptor in Sprague-Dawley rat uterus assessed as reduction of angiotensin 2-induced response pretreated for 2 mins followed by angiotensin 2 challenge for every 12 mins.

The compound `CC[C@H](C)[C@H](NC(=O)[C@H](Cc1ccc(O)cc1)NC(=O)[C@@H](NC(=O)[C@H](CCCNC(=N)N)NC(=O)CNC)C(C)C)C(=O)N[C@@H](Cc1cnc[nH]1)C(=O)N(C)CC(=O)N[C@H](C(=O)O)[C@@H](C)OC` (H-[Sar]RVYIH[Sar]T(Me)-OH) had an Intrinsic activity in assay [1] of less than 0.1%. Besides, in assay [2], the Activity amounted to 0.13%. In addition, the pA2 in assay [3] was 7.4.
The corresponding values for `CC[C@H](C)[C@H](NC(=O)[C@H](Cc1ccc(O)cc1)NC(=O)[C@@H](NC(=O)[C@H](CCCNC(=N)N)NC(=O)CNC)C(C)C)C(=O)N[C@@H](Cc1cnc[nH]1)C(=O)N(C)CC(=O)N[C@@H](CCSC)C(=O)O` (H-[Sar]RVYIH[Sar]M-OH) are less than 0.1%, 0.82% and 7.7.
The corresponding values for `CCC(C)C(NC(=O)CN(C)C(=O)[C@H](Cc1cnc[nH]1)NC(=O)[C@@H](NC(=O)[C@H](Cc1ccc(O)cc1)NC(=O)[C@@H](NC(=O)[C@H](CCCNC(=N)N)NC(=O)CNC)C(C)C)[C@@H](C)CC)C(=O)O` (mixture of isomers) are 0.7%, 12.5% and 8.4.
In assay [1], `CC[C@H](C)[C@H](NC(=O)[C@H](Cc1ccc(O)cc1)NC(=O)[C@@H](NC(=O)[C@H](CCCNC(=N)N)NC(=O)CNC)C(C)C)C(=O)N[C@@H](Cc1cnc[nH]1)C(=O)N(C)CC(=O)N[C@@H](CC(C)C)C(=O)O` (H-[Sar]RVYIH[Sar]L-OH) came in with an Intrinsic activity of less than 0.1%. The same compound gave an Activity in assay [2] of 0.21%. Moreover, the pA2 in assay [3] is 7.4.
`CC[C@H](C)[C@H](NC(=O)[C@H](Cc1ccc(O)cc1)NC(=O)[C@@H](NC(=O)[C@H](CCCNC(=N)N)NC(=O)CNC)C(C)C)C(=O)N[C@@H](Cc1cnc[nH]1)C(=O)N(C)CC(=O)N[C@@H](Cc1ccccc1)C(=O)O` (H-[Sar]RVYIH[Sar]F-OH) had an Intrinsic activity in assay [1] of 22%. For the same compound, in assay [2], the Activity was found to be 17%.
On to `CC[C@H](C)[C@H](NC(=O)[C@@H]1CCCN1C(=O)[C@H](Cc1c[nH]cn1)NC(=O)[C@@H](NC(=O)[C@H](Cc1ccc(O)cc1)NC(=O)[C@@H](NC(=O)[C@H](CCCN=C(N)N)NC(=O)CNC)C(C)C)[C@@H](C)CC)C(=O)O`, for which, in assay [1], the Intrinsic activity is less than 0.1%. The Activity in assay [2] is listed as 1.1%.
Take `CC[C@H](C)[C@H](NC(=O)CN(C)C(=O)[C@H](Cc1cnc[nH]1)NC(=O)[C@@H](NC(=O)[C@H](Cc1ccc(O)cc1)NC(=O)[C@@H](NC(=O)[C@H](CCCNC(=N)N)NC(=O)CNC)C(C)C)[C@@H](C)CC)C(=O)O`: the Intrinsic activity in assay [1] was less than 0.1%. In addition, in assay [2], the Activity was found to be 0.7%. The pA2 in assay [3] is recorded as 8.1.
The corresponding values for `CC[C@H](C)[C@H](NC(=O)[C@H](Cc1ccc(O)cc1)NC(=O)[C@@H](NC(=O)[C@H](CCCNC(=N)N)NC(=O)CNC)C(C)C)C(=O)N[C@@H](Cc1cnc[nH]1)C(=O)N(C)CC(=O)N[C@@H](C)C(=O)O` (H-[Sar]RVYIH[Sar]A-OH) are less than 0.1%, 0.06% and 7.
